Experimental data gathered from unrelated publications.
Compare with care: the assays were run in different laboratories.
Effect on: cell growth or viability

SMILES	cell line	technique	time	endpoint	result
Cc1nc(Nc2ccc3c(c2)CC(=O)N3)c2ccccc2n1	B16	MTT	–	IC50	3130 nM
O=C(O)c1cccnc1Nc1cccc(C(F)(F)F)c1	BXPC-3	SRB	48 h	GI50	> 30000 nM
Nc1ccc(/C=C/C(=O)N2CCc3c(oc4c(-c5ccc(F)cc5)cc(-c5ccc(C(=O)N6CCOCC6)nn5)cc34)C2)cn1	BXPC-3	CCK-8	72 h	IC50	> 20000 nM
C=CC(=O)c1cccnc1Nc1cccc(C(F)(F)F)c1	BXPC-3	SRB	48 h	GI50	17500 nM
COc1cc2ncnc(N(C)c3ccc4c(c3)/C(=C/c3cccc(Cl)c3)C(=O)N4C)c2cc1OC	B16	MTT	–	IC50	2510 nM
COc1cc2c3c(n(CCCn4ccnc4)c(=O)c2cc1OC)-c1nc2c(cc1C3=O)OCO2	RD-ES	MTS	72 h	IC50	180 nM
Cc1nc(Nc2ccc3c(c2)/C(=C/c2ccccc2)C(=O)N3C)c2ccccc2n1	B16	MTT	–	IC50	3560 nM
CCNCCCn1c2c(c3cc(OC)c(OC)cc3c1=O)C(=O)c1cc3c(nc1-2)OCO3	RD-ES	MTS	72 h	IC50	20 nM
Nc1ccc(/C=C/C(=O)N2CCc3c(oc4c(-c5ccc(F)cc5)cc(-c5ccc(C(=O)N6C[C@@H]7[C@H](C6)C7(F)F)nn5)cc34)C2)cn1	BXPC-3	CCK-8	72 h	IC50	> 20000 nM
COc1cc2c3c(n(CCCNC(C)C)c(=O)c2cc1OC)-c1nc2c(cc1C3=O)OCO2	RD-ES	MTS	72 h	IC50	31 nM
C=CC(=O)NC1CCN(c2ncc3ncnc(Nc4ccc(Oc5ccc6c(c5)ncn6C)c(C)c4)c3n2)CC1	JHH-4	–	–	EC50	108 nM
